# Experimental data: ChEMBL document CHEMBL1157465, “Design, synthesis, and biological evaluation of novel 3-aryl-4-(1H-indole-3yl)-1,5-dihydro-2H-pyrrole-2-ones as vascular endothelial growth factor receptor (VEGF-R) inhibitors” (J Med Chem, 2008)
# Legend:
# Aurora kinase A = target: T1, Aurora kinase A (Homo sapiens, UniProt O14965); assay: Inhibition of human recombinant Aurora A
# T1 sequence (O14965 whole entry): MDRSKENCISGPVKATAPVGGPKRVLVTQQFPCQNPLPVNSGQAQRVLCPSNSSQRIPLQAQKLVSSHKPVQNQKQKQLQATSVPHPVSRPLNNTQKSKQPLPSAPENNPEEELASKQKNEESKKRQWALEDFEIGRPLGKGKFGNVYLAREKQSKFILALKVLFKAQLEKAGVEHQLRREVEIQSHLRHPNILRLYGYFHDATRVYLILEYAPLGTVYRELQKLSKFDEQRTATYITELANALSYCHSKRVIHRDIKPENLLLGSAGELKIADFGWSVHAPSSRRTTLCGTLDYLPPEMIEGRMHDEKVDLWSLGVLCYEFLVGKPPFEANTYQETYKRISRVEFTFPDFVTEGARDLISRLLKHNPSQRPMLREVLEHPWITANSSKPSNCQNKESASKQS
# Method in brief: (§1)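 Aurora-A or Aurora-B, human cDNA expressed in Sf9 cells as tagged recombinant protein, phosphorylating Tetra(LRRWSLG). Reactions used 60 mM HEPES pH 7.5, Mg2+/Mn2+ (3 mM each), 1.2 mM DTT, vanadate and 1 µM [γ-33P]ATP, ran 80 min at 30 °C and were stopped with 2% H3PO4.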
# Focal adhesion kinase 1 = Focal adhesion kinase 1 (Homo sapiens, UniProt Q05397); assay: Inhibition of human recombinant FAK
# Focal adhesion kinase 1, sequence (Q05397 whole entry): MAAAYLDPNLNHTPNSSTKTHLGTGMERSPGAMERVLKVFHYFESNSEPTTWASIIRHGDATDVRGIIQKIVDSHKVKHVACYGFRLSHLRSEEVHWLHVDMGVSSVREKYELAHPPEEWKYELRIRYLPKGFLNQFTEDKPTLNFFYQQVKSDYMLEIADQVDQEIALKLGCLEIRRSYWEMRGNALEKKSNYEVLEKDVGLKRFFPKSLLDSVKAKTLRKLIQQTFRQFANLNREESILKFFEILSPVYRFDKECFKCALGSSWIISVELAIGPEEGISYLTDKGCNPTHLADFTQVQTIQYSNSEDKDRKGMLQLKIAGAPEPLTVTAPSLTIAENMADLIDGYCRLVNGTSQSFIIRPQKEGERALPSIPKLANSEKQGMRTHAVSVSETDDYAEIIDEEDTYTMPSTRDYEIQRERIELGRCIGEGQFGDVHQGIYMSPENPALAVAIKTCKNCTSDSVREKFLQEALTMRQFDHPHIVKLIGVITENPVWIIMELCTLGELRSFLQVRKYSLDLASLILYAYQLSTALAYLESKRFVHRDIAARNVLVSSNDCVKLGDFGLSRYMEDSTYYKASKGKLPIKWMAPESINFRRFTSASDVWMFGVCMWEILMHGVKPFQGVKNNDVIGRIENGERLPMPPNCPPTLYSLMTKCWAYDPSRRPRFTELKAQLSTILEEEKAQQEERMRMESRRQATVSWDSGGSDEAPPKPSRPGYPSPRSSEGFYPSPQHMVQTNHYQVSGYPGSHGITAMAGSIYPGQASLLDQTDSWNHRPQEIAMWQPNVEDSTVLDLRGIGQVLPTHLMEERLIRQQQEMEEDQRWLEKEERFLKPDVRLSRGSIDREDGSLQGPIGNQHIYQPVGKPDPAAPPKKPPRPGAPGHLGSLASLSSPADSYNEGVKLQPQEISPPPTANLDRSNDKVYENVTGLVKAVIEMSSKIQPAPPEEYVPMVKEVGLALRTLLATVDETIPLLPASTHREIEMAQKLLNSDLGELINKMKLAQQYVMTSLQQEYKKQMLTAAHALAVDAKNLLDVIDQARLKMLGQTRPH
# [1] = target: Cyclin-dependent kinase 4/cyclin D1 (Homo sapiens, UniProt P11802); assay: Inhibition of human recombinant CDK4/cyclin D1; assay type: protein-complex assay
# Cyclin-dependent kinase 4/cyclin D1, sequence (P11802 whole entry): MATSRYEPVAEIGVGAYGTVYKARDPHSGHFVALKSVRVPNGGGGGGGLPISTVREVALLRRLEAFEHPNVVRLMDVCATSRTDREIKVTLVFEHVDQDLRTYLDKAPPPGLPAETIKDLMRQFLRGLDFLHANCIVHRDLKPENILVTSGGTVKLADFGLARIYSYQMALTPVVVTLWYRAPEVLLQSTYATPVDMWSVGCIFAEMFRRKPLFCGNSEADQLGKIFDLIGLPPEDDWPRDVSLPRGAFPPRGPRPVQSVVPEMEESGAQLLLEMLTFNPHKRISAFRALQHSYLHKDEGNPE
# Cyclin-dependent kinase 4/cyclin D1, sequence (P24385 whole entry, further chain): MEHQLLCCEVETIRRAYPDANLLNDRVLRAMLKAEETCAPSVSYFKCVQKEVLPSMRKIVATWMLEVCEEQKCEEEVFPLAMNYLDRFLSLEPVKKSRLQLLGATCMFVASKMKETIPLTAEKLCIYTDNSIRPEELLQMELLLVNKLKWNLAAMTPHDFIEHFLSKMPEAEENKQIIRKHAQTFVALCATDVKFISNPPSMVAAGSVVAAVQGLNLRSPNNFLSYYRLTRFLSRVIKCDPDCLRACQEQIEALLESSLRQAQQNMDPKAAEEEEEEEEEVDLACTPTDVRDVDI
# Method in brief: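 CDK4/CycD1 (human, baculovirus/Sf9, affinity-purified) with Rb-CTF as substrate. The radiometric FlashPlate assay held 1 µM [γ-33P]ATP in HEPES-NaOH pH 7.5 with 3 mM MgCl2 and 3 mM MnCl2.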
# Aurora kinase B = Aurora kinase B (Homo sapiens, UniProt Q96GD4); assay: Inhibition of human recombinant Aurora B; method in brief: as §1
# Aurora kinase B, sequence (Q96GD4 whole entry): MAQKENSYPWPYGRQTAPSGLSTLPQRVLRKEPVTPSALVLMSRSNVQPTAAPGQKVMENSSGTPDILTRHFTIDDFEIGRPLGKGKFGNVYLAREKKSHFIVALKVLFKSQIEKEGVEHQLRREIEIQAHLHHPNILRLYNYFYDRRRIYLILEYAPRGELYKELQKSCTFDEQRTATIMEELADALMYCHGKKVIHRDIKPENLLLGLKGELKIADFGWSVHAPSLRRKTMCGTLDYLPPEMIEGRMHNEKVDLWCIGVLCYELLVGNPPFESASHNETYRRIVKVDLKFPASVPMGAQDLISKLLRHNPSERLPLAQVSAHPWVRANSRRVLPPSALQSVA
# [2] = target: Mitogen-activated protein kinase kinase kinase 8 (Homo sapiens, UniProt P41279); assay: Inhibition of human recombinant COT
# Method in brief: (§2)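 Human kinases expressed in Sf9 cells by baculovirus as GST or His fusions and affinity purified. Radiometric 33PanQinase assay: 60 mM HEPES-NaOH pH 7.5, 3 mM MgCl2, 3 mM MnCl2, 3 µM orthovanadate, 1.2 mM DTT, 1 µM [γ-33P]ATP, 50-400 ng enzyme, 1% DMSO; 30 °C, 80 min. Substrates: B-Raf-VE, MEK1 KM; CDK2/CycA, histone H1; CK2-A1, casein; COT, autophosphorylation. IC50 from 10 concentrations; 33Pi incorporation by scintillation.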
# [3] = target: Proto-oncogene tyrosine-protein kinase Src (Homo sapiens, UniProt P12931); assay: Inhibition of human recombinant SRC
# Proto-oncogene tyrosine-protein kinase Src, sequence (P12931 2-536 limits assumed): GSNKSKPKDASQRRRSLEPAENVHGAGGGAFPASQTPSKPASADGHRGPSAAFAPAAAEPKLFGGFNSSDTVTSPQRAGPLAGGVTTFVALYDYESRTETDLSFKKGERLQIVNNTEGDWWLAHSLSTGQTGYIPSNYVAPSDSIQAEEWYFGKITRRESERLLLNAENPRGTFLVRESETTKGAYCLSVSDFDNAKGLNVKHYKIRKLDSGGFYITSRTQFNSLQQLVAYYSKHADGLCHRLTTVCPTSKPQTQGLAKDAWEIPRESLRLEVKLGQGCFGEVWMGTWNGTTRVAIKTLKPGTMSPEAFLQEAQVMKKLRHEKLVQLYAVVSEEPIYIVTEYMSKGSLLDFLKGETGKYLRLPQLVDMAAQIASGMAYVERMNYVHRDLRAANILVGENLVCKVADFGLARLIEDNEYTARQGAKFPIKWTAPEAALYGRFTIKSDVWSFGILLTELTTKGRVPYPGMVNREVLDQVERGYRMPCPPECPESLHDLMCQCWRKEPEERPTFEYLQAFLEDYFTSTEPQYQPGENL
# Method in brief: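 Human kinases expressed in Sf9 cells via baculovirus as GST or His fusions and affinity purified. 33PanQinase assay in 60 mM HEPES-NaOH pH 7.5, 3 mM MgCl2, 3 mM MnCl2, 3 µM orthovanadate, 1.2 mM DTT, 1 µM [γ-33P]ATP, 1% DMSO; 30 °C, 80 min. Substrates: poly(Glu,Tyr) 4:1 for ERBB2, IGF1-R and SRC; poly(Ala,Glu,Lys,Tyr) 6:2:5:1 for FLT3. IC50 from 10 concentrations by scintillation counting.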
# [4] = target: Serine/threonine-protein kinase B-raf (Homo sapiens, UniProt P15056, V600E); assay: Inhibition of human recombinant B-Raf-V600E mutant; method in brief: as §2
# Angiopoietin-1 receptor = Angiopoietin-1 receptor (Homo sapiens, UniProt Q02763); assay: Inhibition of human recombinant TIE2
# Angiopoietin-1 receptor, sequence (Q02763 whole entry, the tested form may be a part): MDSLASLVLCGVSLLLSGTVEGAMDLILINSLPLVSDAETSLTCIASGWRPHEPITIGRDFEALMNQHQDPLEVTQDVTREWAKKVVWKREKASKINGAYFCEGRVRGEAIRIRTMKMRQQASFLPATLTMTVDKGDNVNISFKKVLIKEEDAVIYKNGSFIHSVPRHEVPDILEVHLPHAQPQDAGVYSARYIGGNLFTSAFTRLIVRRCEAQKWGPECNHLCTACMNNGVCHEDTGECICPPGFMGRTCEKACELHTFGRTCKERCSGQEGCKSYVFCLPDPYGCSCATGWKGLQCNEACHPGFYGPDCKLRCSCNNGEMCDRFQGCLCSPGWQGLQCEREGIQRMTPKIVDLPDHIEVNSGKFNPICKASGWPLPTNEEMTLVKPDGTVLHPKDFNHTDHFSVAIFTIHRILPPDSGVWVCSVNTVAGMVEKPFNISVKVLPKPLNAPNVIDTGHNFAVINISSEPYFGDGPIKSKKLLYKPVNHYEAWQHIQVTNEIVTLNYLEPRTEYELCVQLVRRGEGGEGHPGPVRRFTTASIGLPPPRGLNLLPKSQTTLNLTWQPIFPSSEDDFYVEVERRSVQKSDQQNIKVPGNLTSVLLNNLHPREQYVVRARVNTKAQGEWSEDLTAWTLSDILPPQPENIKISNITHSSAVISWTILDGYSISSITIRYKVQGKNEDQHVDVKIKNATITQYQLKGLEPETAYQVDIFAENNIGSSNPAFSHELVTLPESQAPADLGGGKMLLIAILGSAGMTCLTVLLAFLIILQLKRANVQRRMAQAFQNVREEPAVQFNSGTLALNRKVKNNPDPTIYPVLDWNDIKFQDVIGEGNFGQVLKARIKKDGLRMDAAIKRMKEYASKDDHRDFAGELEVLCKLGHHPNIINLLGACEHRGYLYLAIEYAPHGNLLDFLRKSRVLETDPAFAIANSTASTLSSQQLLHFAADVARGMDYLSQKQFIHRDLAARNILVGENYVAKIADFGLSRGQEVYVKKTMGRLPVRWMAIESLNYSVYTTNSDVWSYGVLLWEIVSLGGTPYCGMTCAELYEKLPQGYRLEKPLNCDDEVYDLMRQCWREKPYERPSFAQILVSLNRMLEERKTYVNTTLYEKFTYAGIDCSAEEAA
# Method in brief: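 Recombinant human tyrosine kinases (EPHB4, TIE2, VEGF-R2, VEGF-R3), expressed in Sf9 insect cells as GST- or His-fusions, with poly(Glu,Tyr) 4:1 as substrate. Conditions: 1 µM [γ-33P]ATP, pH 7.5 HEPES buffer with Mg/Mn, DTT and vanadate, 30 °C for 80 min, 1% DMSO. Ten concentrations were tested and IC50 came from scintillation counting of incorporated 33P.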
# [5] = target: Platelet-derived growth factor receptor beta (Homo sapiens, UniProt P09619); assay: Inhibition of human recombinant PDGFRbeta
# Platelet-derived growth factor receptor beta, sequence (P09619 whole entry): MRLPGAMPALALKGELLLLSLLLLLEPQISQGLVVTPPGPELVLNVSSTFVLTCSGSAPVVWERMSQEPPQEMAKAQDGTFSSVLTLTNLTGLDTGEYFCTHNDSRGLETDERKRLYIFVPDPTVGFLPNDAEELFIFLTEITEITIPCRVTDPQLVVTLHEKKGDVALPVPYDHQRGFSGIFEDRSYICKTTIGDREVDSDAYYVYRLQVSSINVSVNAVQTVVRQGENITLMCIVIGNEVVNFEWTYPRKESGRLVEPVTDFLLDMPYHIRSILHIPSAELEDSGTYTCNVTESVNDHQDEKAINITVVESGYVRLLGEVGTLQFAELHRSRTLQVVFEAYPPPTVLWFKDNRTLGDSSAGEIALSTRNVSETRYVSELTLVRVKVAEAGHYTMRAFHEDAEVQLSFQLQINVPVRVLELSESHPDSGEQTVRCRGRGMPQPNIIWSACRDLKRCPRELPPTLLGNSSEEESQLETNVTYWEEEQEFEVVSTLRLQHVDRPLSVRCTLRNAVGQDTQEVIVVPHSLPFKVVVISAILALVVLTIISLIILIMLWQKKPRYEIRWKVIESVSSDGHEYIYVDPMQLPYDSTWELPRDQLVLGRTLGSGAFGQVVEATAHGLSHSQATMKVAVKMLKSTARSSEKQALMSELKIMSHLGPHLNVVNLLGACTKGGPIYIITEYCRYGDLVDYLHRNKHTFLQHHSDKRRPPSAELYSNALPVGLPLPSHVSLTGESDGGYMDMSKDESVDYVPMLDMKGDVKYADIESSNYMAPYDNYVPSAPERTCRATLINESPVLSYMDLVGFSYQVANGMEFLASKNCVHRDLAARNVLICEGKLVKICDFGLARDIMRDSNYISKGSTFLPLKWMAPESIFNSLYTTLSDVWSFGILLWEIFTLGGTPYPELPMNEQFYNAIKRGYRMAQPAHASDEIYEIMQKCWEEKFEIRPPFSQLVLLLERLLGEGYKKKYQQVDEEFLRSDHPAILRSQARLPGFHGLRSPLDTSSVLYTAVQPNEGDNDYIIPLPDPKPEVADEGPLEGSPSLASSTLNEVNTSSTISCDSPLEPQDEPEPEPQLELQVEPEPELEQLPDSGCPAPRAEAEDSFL
# Insulin receptor = Insulin receptor (Homo sapiens, UniProt P06213); assay: Inhibition of human recombinant INS-R
# [6] = target: T2, NUAK family SNF1-like kinase 1 (Homo sapiens, UniProt O60285); assay: Inhibition of human recombinant ARK5
# T2 sequence (O60285 whole entry): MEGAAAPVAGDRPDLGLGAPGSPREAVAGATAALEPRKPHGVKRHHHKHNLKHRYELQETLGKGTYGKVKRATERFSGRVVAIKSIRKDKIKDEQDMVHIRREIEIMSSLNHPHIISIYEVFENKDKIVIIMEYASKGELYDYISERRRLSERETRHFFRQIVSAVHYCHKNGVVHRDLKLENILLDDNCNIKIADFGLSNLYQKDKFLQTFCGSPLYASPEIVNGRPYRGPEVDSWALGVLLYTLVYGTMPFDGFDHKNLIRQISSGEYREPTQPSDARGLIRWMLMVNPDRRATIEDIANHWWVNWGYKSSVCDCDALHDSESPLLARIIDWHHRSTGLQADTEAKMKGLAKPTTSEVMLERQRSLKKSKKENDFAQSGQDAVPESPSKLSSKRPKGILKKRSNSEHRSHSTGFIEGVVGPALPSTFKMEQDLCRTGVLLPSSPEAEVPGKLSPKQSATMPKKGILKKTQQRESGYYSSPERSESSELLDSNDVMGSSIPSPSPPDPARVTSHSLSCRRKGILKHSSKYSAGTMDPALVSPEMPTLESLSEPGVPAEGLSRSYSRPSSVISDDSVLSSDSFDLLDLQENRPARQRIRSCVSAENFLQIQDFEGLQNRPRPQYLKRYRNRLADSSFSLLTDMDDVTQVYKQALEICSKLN
# Method in brief: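 Human ARK5 made in Sf9 cells by baculovirus (GST- or His-tagged, affinity-purified) and read by autophosphorylation in a 33PanQinase radiometric assay. Buffer: 60 mM HEPES-NaOH pH 7.5, 3 mM MgCl2, 3 mM MnCl2, 3 µM orthovanadate, 1.2 mM DTT, PEG20000 and 1 µM [γ-33P]ATP.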
# Homo sapiens [7] = species on record: Homo sapiens; assay: Antiangiogenic activity in VEGF-induced HLMEC assessed as sprouts per bead at 1.3 uM after 24 hrs by sprouting assay; assay type: functional
# Method in brief: (§3)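 HLMEC seeded on cytodex-3 microcarrier beads and embedded in 3D fibrinogen gel with 20 ng/mL VEGF plus compound at a final 1.3 or 2.6 µM (from 1 mM DMSO stock). Gel polymerised with 0.65 U/mL thrombin and overlaid with MCDB131, 5% FCS, 5% human serum and 200 U/mL Trasylol. Negative control: gel without growth factors. After 24 h, fixed in 1% PFA; sprouts per 50 beads counted microscopically. Triplicates per condition, n = 9 experiments.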
# Homo sapiens [8] = species on record: Homo sapiens; assay: Antiangiogenic activity in VEGF-induced HLMEC assessed as number of sprouts per bead at 2.6 uM after 24 hrs by sprouting assay; assay type: functional; method in brief: as §3
Compound,IC50 (Aurora kinase A),IC50 (Aurora kinase B),IC50 [3],IC50 (Angiopoietin-1 receptor),IC50 [6],IC50 (Focal adhesion kinase 1),IC50 [1],IC50 [2],IC50 [4],IC50 [5],IC50 (Insulin receptor),inhibition (Homo sapiens [7]),Activity (Homo sapiens [8])
COc1cc(C2=C(c3cn(COC(C)(C)C)c4ccccc34)CNC2=O)cc(OC)c1OC,30 µM,43 µM,4.4 µM,11 µM,,28 µM,27 µM,9.6 µM,38 µM,38 µM,27 µM,,
COc1cc(C2=C(c3cn(CC(O)CO)c4ccccc34)CNC2=O)cc(OC)c1OC (stereo unspecified),47 µM,,,25 µM,34 µM,,,,,40 µM,,,
COc1cc(C2=C(c3cn(C)c4ccccc34)C(=O)NC2)cc(OC)c1OC,3.2 µM,9.8 µM,,,4.9 µM,50 µM,40 µM,,50 µM,,47 µM,,

# Continued, in another order:
IC50 (Aurora kinase A),IC50 (Aurora kinase B),IC50 [3],IC50 (Angiopoietin-1 receptor),IC50 [6],Compound,IC50 (Focal adhesion kinase 1),IC50 [1],IC50 [2],IC50 [4],IC50 [5],IC50 (Insulin receptor),inhibition (Homo sapiens [7]),Activity (Homo sapiens [8])
16 µM,4.9 µM,,,2 µM,COc1ccc(C2=C(c3c[nH]c4ccccc34)C(=O)NC2)cc1,,35 µM,,,,,,
3.2 µM,2.1 µM,41 µM,34 µM,1.8 µM,COc1cc(C2=C(c3c[nH]c4ccccc34)C(=O)NC2)cc(OC)c1OC,,30 µM,,,,,34%,2.56
16 µM,46 µM,14 µM,5.2 µM,,COc1cc(C2=C(c3c[nH]c4ccccc34)CNC2=O)cc(OC)c1OC,9.5 µM,,32 µM,,,,88%,0.27
